Assay results reported in ChEMBL document CHEMBL3627646, “Synthesis and biological activity of amino acid derivatives of avarone and its model compound” (Bioorg Med Chem, 2015).
Converted amounts (≈) assume the structure as drawn.

Legend:
Escherichia coli = experiment: Antibacterial activity against Escherichia coli ATCC 25922 after 24 hrs by microbroth double dilution method; assay type: functional; conditions: ATCC 25922, 24 h
Procedure, shortened: (§1)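 Microbroth double dilution in Mueller Hinton broth; compound stock 10 mg/mL in DMSO serially halved across rows. Wells inoculated with 10 μL culture at 10^6 cells/mL, incubated 37 °C for 24 h. Amikacin row as positive control, DMSO row as negative control. MIC taken as lowest concentration inhibiting bacterial growth.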

Kocuria rhizophila = experiment: Antibacterial activity against Kocuria rhizophila ATCC 9341 after 24 hrs by microbroth double dilution method; assay type: functional; conditions: ATCC 9341, 24 h; procedure, shortened: as §1
Pseudomonas aeruginosa = experiment: Antibacterial activity against Pseudomonas aeruginosa ATCC 9027 after 24 hrs by microbroth double dilution method; assay type: functional; conditions: ATCC 9027, 24 h; procedure, shortened: as §1
Micrococcus flavus = experiment: Antibacterial activity against Micrococcus flavus ATCC 10240 after 24 hrs by microbroth double dilution method; assay type: functional; conditions: ATCC 10240, 24 h; procedure, shortened: as §1
MDA-MB-453 = experiment: Cytotoxicity against human MDA-MB-453 cells assessed as cell survival after 72 hrs by MTT assay; assay type: functional, cell-based; conditions: MDA-MB-453, 72 h
Procedure, shortened: (§2)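 Cells seeded (HeLa 2000, MDA-MB-453 3000, others 5000 per well), treated 24 h later (K562 after 2 h). Five double-diluted final concentrations, 200–12.5 μM, from 10 mM DMSO stocks, in RPMI-1640 with 10% FBS, pH 7.2, 72 h. MTT 4 h at 37 °C, SDS added, A570 read next day. Survival relative to medium control; IC50 from survival curves; triplicate; cisplatin positive control.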

Artemia salina = experiment: Cytotoxicity in Brine shrimp assessed as nauplii mortality after 24 hrs; assay type: organism-based; conditions: in vivo
Procedure, shortened: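 Artemia salina eggs hatched in aerated tap water with dried yeast at 18–20 °C under illumination for 48 h, and freshly hatched nauplii were used. Compounds in DMSO (0.01–1 mg) were added to 950 µL artificial seawater containing 10–20 nauplii, with 5% final DMSO. After 24 h under illumination at room temperature, dead and surviving nauplii were counted and statistically analysed.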

HeLa = experiment: Cytotoxicity against human HeLa cells assessed as cell survival after 72 hrs by MTT assay; assay type: functional, cell-based; procedure, shortened: as §2
MRC5 = experiment: Cytotoxicity against human MRC5 cells assessed as cell survival after 72 hrs by MTT assay; assay type: cell-based; conditions: MRC5, 72 h; procedure, shortened: as §2
Aspergillus brasiliensis = experiment: Antifungal activity against Aspergillus brasiliensis ATCC 16404 after 24 hrs by microbroth double dilution method; assay type: functional
Micrococcus luteus = experiment: Antibacterial activity against Micrococcus luteus ATCC 4698 after 24 hrs by microbroth double dilution method; assay type: functional; conditions: ATCC 4698, 24 h; procedure, shortened: as §1
A549 = experiment: Cytotoxicity against human A549 cells assessed as cell survival after 72 hrs by MTT assay; assay type: functional, cell-based; conditions: A549, 72 h; procedure, shortened: as §2
Candida albicans = experiment: Antifungal activity against Candida albicans ATCC 10231 after 24 hrs by microbroth double dilution method; assay type: functional
K562 = experiment: Cytotoxicity against human K562 cells assessed as cell survival after 72 hrs by MTT assay; assay type: functional, cell-based; conditions: K562, 72 h; procedure, shortened: as §2
Proteus hauseri = experiment: Antibacterial activity against Proteus hauseri ATCC 13315 after 24 hrs by microbroth double dilution method; assay type: functional; conditions: ATCC 13315, 24 h; procedure, shortened: as §1
Salmonella enterica = experiment: Antibacterial activity against Salmonella enterica ATCC 13076 after 24 hrs by microbroth double dilution method; assay type: functional; conditions: ATCC 13076, 24 h; procedure, shortened: as §1
Bacillus subtilis = experiment: Antibacterial activity against Bacillus subtilis ATCC 6633 after 24 hrs by microbroth double dilution method; assay type: functional; conditions: ATCC 6633, 24 h; procedure, shortened: as §1
Staphylococcus aureus = experiment: Antibacterial activity against Staphylococcus aureus ATCC 6538 after 24 hrs by microbroth double dilution method; assay type: functional; conditions: ATCC 6538, 24 h; procedure, shortened: as §1
Saccharomyces cerevisiae = experiment: Antifungal activity against Saccharomyces cerevisiae ATCC 9763 after 24 hrs by microbroth double dilution method; assay type: functional
[1] = Cytotoxicity against human Fem-X cells assessed as cell survival after 72 hrs by MTT assay; assay type: functional, cell-based; procedure, shortened: as §2
Clostridium sporogenes = experiment: Antibacterial activity against Clostridium sporogenes ATCC 19404 after 24 hrs by microbroth double dilution method; assay type: functional; conditions: ATCC 19404, 24 h; procedure, shortened: as §1

Compound	MIC (Escherichia coli) [µM]	MIC (Kocuria rhizophila) [µM]	MIC (Pseudomonas aeruginosa) [µM]	MIC (Micrococcus flavus) [µM]	IC50 (MDA-MB-453) [µM]	LC50 (Artemia salina) [ppm]	IC50 (HeLa) [µM]	IC50 (MRC5) [µM]	MIC (Aspergillus brasiliensis; ATCC 16404, 24 h) [µM]	MIC (Micrococcus luteus) [µM]	IC50 (A549) [µM]	MIC (Candida albicans; ATCC 10231, 24 h) [µM]	IC50 (K562) [µM]	MIC (Proteus hauseri) [µM]	MIC (Salmonella enterica) [µM]	MIC (Bacillus subtilis) [µM]	MIC (Staphylococcus aureus) [µM]	MIC (Saccharomyces cerevisiae; ATCC 9763, 24 h) [µM]	IC50 [1] [µM]	MIC (Clostridium sporogenes) [µM]	further results
CC1=CCC[C@H]2[C@](C)(CC3=CC(=O)C=C(NCC(=O)O)C3=O)[C@@H](C)CC[C@]12C	101 (≈ 39 µg/mL)	811 (≈ 313 µg/mL)	407 (≈ 157 µg/mL)	407 (≈ 157 µg/mL)	5.84	487.1	19.9	183	404 (≈ 156 µg/mL)	101 (≈ 39 µg/mL)	46.7	12.6 (≈ 4.86 µg/mL)	15.6	811 (≈ 313 µg/mL)	407 (≈ 157 µg/mL)	407 (≈ 157 µg/mL)	101 (≈ 39 µg/mL)	100 (≈ 38.7 µg/mL)	17.8	407 (≈ 157 µg/mL)	–
CC(C)(C)C1=CC(=O)C=C(NCC(=O)O)C1=O	662 (≈ 157 µg/mL)	2640 (≈ 626 µg/mL)	662 (≈ 157 µg/mL)	2640 (≈ 626 µg/mL)	171	197.4	132	> 200	2640 (≈ 626 µg/mL)	662 (≈ 157 µg/mL)	> 200	662 (≈ 157 µg/mL)	85	2640 (≈ 626 µg/mL)	2640 (≈ 626 µg/mL)	1320 (≈ 313 µg/mL)	662 (≈ 157 µg/mL)	662 (≈ 157 µg/mL)	34.3	2640 (≈ 626 µg/mL)	–
CC(C)(C)C1=CC(=O)C(N2CCC[C@H]2C(=O)O)=CC1=O	567 (≈ 157 µg/mL)	2260 (≈ 626 µg/mL)	2260 (≈ 626 µg/mL)	2260 (≈ 626 µg/mL)	67.2	883.4	44.9	> 200	2260 (≈ 626 µg/mL)	567 (≈ 157 µg/mL)	186	567 (≈ 157 µg/mL)	49.2	2260 (≈ 626 µg/mL)	2260 (≈ 626 µg/mL)	1130 (≈ 313 µg/mL)	567 (≈ 157 µg/mL)	567 (≈ 157 µg/mL)	87.3	2260 (≈ 626 µg/mL)	–
CC(C)[C@@H](NC1=CC(=O)C=C(C(C)(C)C)C1=O)C(=O)O	1120 (≈ 313 µg/mL)	4480 (≈ 1250 µg/mL)	2240 (≈ 626 µg/mL)	2240 (≈ 626 µg/mL)	133	574.9	96.5	> 200	2240 (≈ 626 µg/mL)	1120 (≈ 313 µg/mL)	154	563 (≈ 157 µg/mL)	57.8	4480 (≈ 1250 µg/mL)	4480 (≈ 1250 µg/mL)	2240 (≈ 626 µg/mL)	1120 (≈ 313 µg/mL)	563 (≈ 157 µg/mL)	24.6	2240 (≈ 626 µg/mL)	–
NYSTATIN	–	–	–	–	–	–	–	–	–	–	–	–	–	–	–	–	–	–	–	–	MIC (Aspergillus brasiliensis): 1350 µM; MIC (Candida albicans): 2700 µM; MIC (Saccharomyces cerevisiae): 1350 µM
CC(C)(C)C1=CC(=O)C=C(N[C@@H](Cc2c[nH]c3ccccc23)C(=O)O)C1=O	1710 (≈ 626 µg/mL)	1710 (≈ 626 µg/mL)	1710 (≈ 626 µg/mL)	1710 (≈ 626 µg/mL)	120	–	106	> 200	1410 (≈ 516 µg/mL)	1710 (≈ 626 µg/mL)	198	213 (≈ 78.1 µg/mL)	25	1710 (≈ 626 µg/mL)	1710 (≈ 626 µg/mL)	1710 (≈ 626 µg/mL)	855 (≈ 313 µg/mL)	213 (≈ 78.1 µg/mL)	34.7	1710 (≈ 626 µg/mL)	–
NCC[C@H](O)C(=O)N[C@@H]1C[C@H](N)[C@@H](O[C@H]2O[C@H](CN)[C@@H](O)[C@H](O)[C@H]2O)[C@H](O)[C@H]1O[C@H]1O[C@H](CO)[C@@H](O)[C@H](N)[C@H]1O [AMIKACIN]	8.54 (≈ 5 µg/mL)	3.42 (≈ 2 µg/mL)	85.4 (≈ 50 µg/mL)	3.42 (≈ 2 µg/mL)	–	–	–	–	–	13.7 (≈ 7.99 µg/mL)	–	–	–	11.9 (≈ 7 µg/mL)	13.7 (≈ 8 µg/mL)	71.7 (≈ 42 µg/mL)	18.8 (≈ 11 µg/mL)	–	–	25.6 (≈ 15 µg/mL)	–
